Measurements as given in ChEMBL document CHEMBL1132436 (J Med Chem, 1999).
Each block holds one molecule with its values, some of them ahead of it. Residues, ends and D or L forms follow the SMILES beside them.

Columns and labels:
[1] = organism: Homo sapiens; experiment: Ability of Compound (Agonist) to contract isolated human umbilical vein in absence of inhibitor.; format: functional
[2] = organism: Homo sapiens; experiment: (§1) Ability of Compound (Agonist) to contract isolated human umbilical vein in presence of inhibitor.; format: functional
[3] = target: T1, B2 bradykinin receptor (Homo sapiens, UniProt P30411); experiment: Binding affinity towards human cloned Bradykinin receptor B2 expressed in CHO cells by [3H]bradykinin displacement.; format: cell-based
T1 sequence (P30411 whole entry): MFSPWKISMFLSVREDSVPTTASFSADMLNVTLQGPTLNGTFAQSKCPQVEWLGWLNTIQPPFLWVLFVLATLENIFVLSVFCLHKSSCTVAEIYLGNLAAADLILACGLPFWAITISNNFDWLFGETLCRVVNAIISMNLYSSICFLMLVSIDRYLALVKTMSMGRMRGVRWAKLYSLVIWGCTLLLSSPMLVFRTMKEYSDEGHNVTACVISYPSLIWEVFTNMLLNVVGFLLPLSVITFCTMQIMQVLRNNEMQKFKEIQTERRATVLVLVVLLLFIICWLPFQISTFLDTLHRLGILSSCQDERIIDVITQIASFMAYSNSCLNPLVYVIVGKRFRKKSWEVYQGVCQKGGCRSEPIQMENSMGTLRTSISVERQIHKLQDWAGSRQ
Method in brief: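 Membranes from stably transfected CHO cells, scraped into 20 mM TES (pH 6.8) with 1 mM 1,10-phenanthroline, 140 μg/mL bacitracin and 0.1% BSA, then pelleted at 40000g for 15 min. Filtered through PEI-soaked GF/B filters and counted by scintillation. Means of ≥3 experiments in duplicate.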

[4] = organism: Homo sapiens; experiment: as §1; format: functional, organism-based; details: read-out: pA2 (converted)

Molecule: N=C(N)NCCC[C@@H](N)C(=O)N[C@@H](CCCNC(=N)N)C(=O)N1CCC[C@H]1C(=O)N1C[C@H](O)C[C@H]1C(=O)NCC(=O)N[C@@H](Cc1cccs1)C(=O)N[C@@H](CO)C(=O)N[C@@H]1CSc2ccccc2N(CC(=O)N[C@@H](CCCNC(=N)N)C(=O)O)C1=O [listing 1 of 2 here]
pD2 [1]: 6.7
pD2 [2]: 6.8

Molecule: N=C(N)NCCC[C@@H](N)C(=O)N[C@@H](CCCNC(=N)N)C(=O)N1CCC[C@H]1C(=O)N1CC(O)C[C@H]1C(=O)NCC(=O)N[C@@H](Cc1cccs1)C(=O)N[C@@H](CO)C(=O)N[C@@H]1CCN(CC(=O)N[C@@H](CCCNC(=N)N)C(=O)O)C1=O (some centres not stated)
Ki [3]: 4900 nM

Molecule: N=C(N)NCCC[C@@H](N)C(=O)N[C@@H](CCCNC(=N)N)C(=O)N1CCC[C@H]1C(=O)N1C[C@H](O)C[C@H]1C(=O)NCC(=O)N[C@@H](Cc1cccs1)C(=O)N[C@@H](CO)C(=O)N1Cc2ccccc2C[C@@H]1C(=O)N1[C@H](C(=O)N[C@@H](CCCNC(=N)N)C(=O)O)C[C@@H]2CCCC[C@@H]21 [ICATIBANT]
Kb [4]: 6.31 nM

Molecule: N=C(N)NCCC[C@@H](N)C(=O)N[C@@H](CCCNC(=N)N)C(=O)N1CCC[C@H]1C(=O)N1C[C@H](O)C[C@H]1C(=O)NCC(=O)N[C@@H](Cc1cccs1)C(=O)N[C@@H](CO)C(=O)N[C@@H]1COc2ccccc2N(CC(=O)N[C@@H](CCCNC(=N)N)C(=O)O)C1=O [listing 1 of 2 here]
Ki [3]: 2.5 nM

Molecule: COc1ccc(C[C@@H](CN[C@@H](CCCN=C(N)N)C(=O)O)NC(=O)[C@@H]2CCCN2C(=O)[C@H](CO)NC(=O)[C@H](Cc2cccs2)NC(=O)CNC(=O)[C@@H]2C[C@@H](O)CN2C(=O)[C@@H]2CCCN2C(=O)[C@@H](N)CCCN=C(N)N)cc1 (HELM PEPTIDE1{R.P.[Hyp].G.[O=C([C@H](Cc1cccs1)N[*:1])[*:2]].S.P.[COc1ccc(C[C@@H](CN[C@@H](CCCN=C(N)N)C(=O)O)N[*:1])cc1]}$$$$V2.0)
pD2 [1]: 6.9
pD2 [2]: 7.1

Molecule: H-RPPGFSPFR-OH [BRADYKININ]
pD2 [1]: 7.4
pD2 [2]: 7.9

Molecule: Cc1ccc2c(c1)SC[C@@H](NC(=O)[C@H](CO)NC(=O)[C@H](Cc1cccs1)NC(=O)CNC(=O)[C@@H]1C[C@@H](O)CN1C(=O)[C@@H]1CCCN1C(=O)[C@H](CCCNC(=N)N)NC(=O)[C@H](N)CCCNC(=N)N)C(=O)N2CC(=O)N[C@@H](CCCNC(=N)N)C(=O)O [listing 1 of 2 here]
Ki [3]: 6 nM

Molecule: N=C(N)NCCC[C@@H](N)C(=O)N[C@@H](CCCNC(=N)N)C(=O)N1CCC[C@H]1C(=O)N1C[C@H](O)C[C@H]1C(=O)NCC(=O)N[C@@H](Cc1cccs1)C(=O)N[C@@H](CO)C(=O)N[C@@H]1CSc2ccccc2N(CC(=O)N[C@@H](CCCNC(=N)N)C(=O)O)C1=O [listing 2 of 2 here]
Ki [3]: 0.7 nM

Molecule: N=C(N)NCCC[C@@H](N)C(=O)N[C@@H](CCCNC(=N)N)C(=O)N1CCC[C@H]1C(=O)N1C[C@H](O)C[C@H]1C(=O)NCC(=O)N[C@@H](Cc1cccs1)C(=O)N[C@@H](CO)C(=O)N[C@@H]1COc2ccccc2N(CC(=O)N[C@@H](CCCNC(=N)N)C(=O)O)C1=O [listing 2 of 2 here]
pD2 [1]: 5.1

Molecule: N=C(N)NCCC[C@H](NC(=O)CN1C(=O)[C@H](NC(=O)[C@H](CO)NC(=O)[C@H](Cc2cccs2)NC(=O)CNC(=O)[C@@H]2C[C@@H](O)CN2C(=O)[C@@H]2CCCN2C(=O)[C@H](CCCNC(=N)N)NC(=O)[C@@H](N)CCCCN)CSc2ccccc21)C(=O)O [listing 1 of 2 here]
Ki [3]: 0.07 nM

Molecule: N=C(N)NCCC[C@H](NC(=O)CN1C(=O)[C@H](NC(=O)[C@H](CO)NC(=O)[C@H](Cc2cccs2)NC(=O)CNC(=O)[C@@H]2C[C@@H](O)CN2C(=O)[C@@H]2CCCN2C(=O)[C@H](CCCNC(=N)N)NC(=O)[C@@H](N)CCCCN)CSc2ccccc21)C(=O)O [listing 2 of 2 here]
pD2 [1]: 7
pD2 [2]: 7.1

Molecule: N=C(N)NCCC[C@@H](N)C(=O)N[C@@H](CCCNC(=N)N)C(=O)N1CCC[C@H]1C(=O)N1CC(O)C[C@H]1C(=O)NCC(=O)N[C@@H](Cc1cccs1)C(=O)N[C@@H](CO)C(=O)N[C@H]1CCCCN(CC(=O)N[C@@H](CCCNC(=N)N)C(=O)O)C1=O (some centres not stated)
Ki [3]: 520 nM

Molecule: N=C(N)NCCC[C@@H](N)C(=O)N[C@@H](CCCNC(=N)N)C(=O)N1CCC[C@H]1C(=O)N1CC(O)C[C@H]1C(=O)NCC(=O)N[C@@H](Cc1cccs1)C(=O)N[C@@H](CO)C(=O)N[C@H]1CCN(CC(=O)N[C@@H](CCCNC(=N)N)C(=O)O)C1=O (some centres not stated)
Ki [3]: 1030 nM

Molecule: N=C(N)NCCC[C@@H](N)C(=O)N[C@@H](CCCNC(=N)N)C(=O)N1CCC[C@H]1C(=O)N1CC(O)C[C@H]1C(=O)NCC(=O)N[C@@H](Cc1cccs1)C(=O)N[C@@H](CO)C(=O)N[C@H]1CCCN(CC(=O)N[C@@H](CCCNC(=N)N)C(=O)O)C1=O (some centres not stated)
Ki [3]: 18600 nM

Molecule: Cc1ccc2c(c1)SC[C@@H](NC(=O)[C@H](CO)NC(=O)[C@H](Cc1cccs1)NC(=O)CNC(=O)[C@@H]1C[C@@H](O)CN1C(=O)[C@@H]1CCCN1C(=O)[C@H](CCCNC(=N)N)NC(=O)[C@H](N)CCCNC(=N)N)C(=O)N2CC(=O)N[C@@H](CCCNC(=N)N)C(=O)O [listing 2 of 2 here]
pD2 [1]: 7.3
pD2 [2]: 7.4

Results, then the molecule that gave them:

Ki [3]: 770 nM
Molecule: NC(N)=NCCC[C@@H](N)C(=O)N[C@@H](CCCN=C(N)N)C(=O)N1CCC[C@H]1C(=O)N1CC(O)C[C@H]1C(=O)NCC(=O)N[C@@H](Cc1cccs1)C(=O)N[C@@H](CO)C(=O)N[C@@H]1CCCCN(CC(=O)N[C@@H](CCCN=C(N)N)C(=O)O)C1=O (some centres not stated)

Ki [3]: 2070 nM
Molecule: NC(N)=NCCC[C@@H](N)C(=O)N[C@@H](CCCN=C(N)N)C(=O)N1CCC[C@H]1C(=O)N1CC(O)C[C@H]1C(=O)NCC(=O)N[C@@H](Cc1cccs1)C(=O)N[C@@H](CO)C(=O)N[C@@H]1CCN([C@@H](Cc2ccccc2)C(=O)N[C@@H](CCCN=C(N)N)C(=O)O)C1=O (some centres not stated)

Ki ([3]; cho): 140 nM
Molecule: NC(N)=NCCC[C@@H](N)C(=O)N[C@@H](CCCN=C(N)N)C(=O)N1CCC[C@H]1C(=O)N1CC(O)C[C@H]1C(=O)NCC(=O)N[C@@H](Cc1cccs1)C(=O)N[C@@H](CO)C(=O)N[C@@H]1CCc2cccc3c2N(C1=O)[C@@H](C(=O)N[C@H](CCCN=C(N)N)C(=O)O)C3 (some centres not stated)

Ki ([3]; cho): 1040 nM
Molecule: NC(N)=NCCC[C@@H](N)C(=O)N[C@@H](CCCN=C(N)N)C(=O)N1CCC[C@H]1C(=O)N1C[C@H](O)C[C@H]1C(=O)NCC(=O)N[C@@H](Cc1cccs1)C(=O)N[C@@H](CO)C(=O)NC1N=C(c2ccccc2)c2ccccc2N(CC(=O)N[C@@H](CCCN=C(N)N)C(=O)O)C1=O (stereo in doubt; 35)

Ki ([3]; cho): 160 nM
Molecule: NC(N)=NCCC[C@@H](N)C(=O)N[C@@H](CCCN=C(N)N)C(=O)N1CCC[C@H]1C(=O)N1CC(O)C[C@H]1C(=O)NCC(=O)N[C@@H](Cc1cccs1)C(=O)N[C@@H](CO)C(=O)N[C@H]1CCc2cccc3c2N(C1=O)[C@@H](C(=O)N[C@H](CCCN=C(N)N)C(=O)O)C3 (some centres not stated)

Ki [3]: 14 nM
Molecule: NC(N)=NCCC[C@@H](N)C(=O)N[C@@H](CCCN=C(N)N)C(=O)N1CCC[C@H]1C(=O)N1CC(O)C[C@H]1C(=O)NCC(=O)N[C@@H](Cc1cccs1)C(=O)N[C@@H](CO)C(=O)N[C@]1(Cc2ccccc2)C(=O)C(Cc2ccccc2)N(CC(=O)N[C@@H](CCCN=C(N)N)C(=O)O)C1=O (some centres not stated)

Ki ([3]; cho): 86 nM
Molecule: NC(N)=NCCC[C@@H](N)C(=O)N[C@@H](CCCN=C(N)N)C(=O)N1CCC[C@H]1C(=O)N1C[C@H](O)C[C@H]1C(=O)NCC(=O)N[C@@H](Cc1cccs1)C(=O)N[C@@H](CO)C(=O)NC1N=C(c2ccccc2)c2ccccc2N(CC(=O)N[C@@H](CCCN=C(N)N)C(=O)O)C1=O (stereo in doubt; 34)
